Assay results from different studies.

Compound | target or system | assay | system | conditions | endpoint | value
COc1c(N2C[C@@H]3CCCN[C@@H]3C2)c(F)cc2c(=O)c(C(=O)O)cn(C3CC3)c12 | Mycobacteroides abscessus | microbial growth | ATCC19977 | – | MIC | 1 µM
O=c1ccc2nc3ccc(O)cc3oc-2c1 | Pseudomonas aeruginosa | microbial growth | – | 24 h | MIC | > 32 µg/mL
N.N.[Cl][Pt][Cl] | PLC | cell growth or viability, MTT | – | 72 h | IC50 | 8.21 µM
O=c1ccc2nc3ccc(OCc4ccc([N+](=O)[O-])o4)cc3oc-2c1 | Pseudomonas aeruginosa | microbial growth | – | 24 h | MIC | > 32 µg/mL
Oc1c(Cl)cc(Cl)cc1-c1[nH]c(Cl)c(Cl)c1Cl | Pseudomonas aeruginosa | microbial growth | ATCC27853 | – | MIC | 64 µM
COc1c(N2CC3CCCNC3C2)c(F)cc2c(=O)c(C(=O)OCc3cnc([N+](=O)[O-])s3)cn(C3CC3)c12 (centres unmarked) | Pseudomonas aeruginosa | microbial growth | ATCC27853 | – | MIC | 6 µM
Oc1c(Br)cc(Br)cc1-c1[nH]c(Br)c(Br)c1Br | Pseudomonas aeruginosa | microbial growth | ATCC27853 | – | MIC | 64 µM
Cc1sc2c(c1C)C(c1ccc(Cl)cc1)=N[C@@H](CC(=O)OC(C)(C)C)c1nnc(C)n1-2 | Jurkat | cell growth or viability, ATP luminescence | – | 72 h | IC50 | 1.01 µM
